Assay: Compound was tested for inhibition of ADP-induced aggregation of blood platelets in human platelet rich plasma at <80 uM concentration
Type: functional
Settings: not given
Summary of the method: (§1)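 Human platelet-rich plasma with aggregation triggered by ADP and followed by aggregometry. Each test acid was run at one stated upper concentration, and the read-out is percent inhibition of aggregation at that concentration. Each value is from a single experiment or is the mean of duplicate determinations.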

Compound `O=C(O)CCCOc1cccc(-n2cnc(-c3ccccc3)c2-c2ccccc2)c1` has an Inhibition of 57%.

Assay: Compound was tested for inhibition of ADP-induced aggregation of blood platelets in human platelet rich plasma at >32 uM concentration
Type: functional
Settings: not given
Summary of the method: as §1

`O=C(O)CCCCOc1cccc(-n2cnc(-c3ccccc3)c2-c2ccccc2)c1` gave an Inhibition of 23%.

Assay: Compound was tested for inhibition of ADP-induced aggregation of blood platelets in human platelet rich plasma at >60 uM concentration
Type: functional
Settings: not given
Summary of the method: as §1

`O=C(O)COc1cccc(CCc2nc(-c3ccc(C(F)(F)F)cc3)c(-c3ccc(C(F)(F)F)cc3)o2)c1` showed an Inhibition of 1%.

Assay: Compound was tested for inhibition of ADP-induced aggregation of blood platelets in human platelet rich plasma at >65 uM concentration
Type: functional
Settings: not given
Summary of the method: as §1

Work on `CSc1ccc(-c2nc(CCc3cccc(OCC(=O)O)c3)oc2-c2ccc(SC)cc2)cc1` yielded an Inhibition of 32%.

Assay: Compound was tested for inhibition of ADP-induced aggregation of blood platelets in human platelet rich plasma at >68 uM concentration
Type: functional
Settings: not given
Summary of the method: as §1

With `O=C(O)COc1cccc(CCc2nc(-c3cccc(Cl)c3)c(-c3cccc(Cl)c3)o2)c1` the Inhibition was 0%.

Assay: Compound was tested for inhibition of ADP-induced aggregation of blood platelets in human platelet rich plasma at >75 uM concentration
Type: functional
Settings: not given
Summary of the method: as §1

Work on `Cc1cccc(-c2nc(CCc3cccc(OCC(=O)O)c3)oc2-c2cccc(C)c2)c1` yielded an Inhibition of 30%.

Assay: Compound was tested for inhibition of ADP-induced aggregation of blood platelets in human platelet rich plasma at >78 uM concentration
Type: functional
Settings: not given
Summary of the method: as §1

`O=C(O)COc1cccc(CCc2nc(C3CCCCC3)c(C3CCCCC3)o2)c1` showed an Inhibition of 25%.

Assay: Compound was tested for inhibition of ADP-induced aggregation of blood platelets in human platelet rich plasma at >82 uM concentration
Type: functional
Settings: not given
Summary of the method: as §1

Compound `O=C(O)COc1cccc(-n2cnc(-c3ccccc3)c2-c2ccccc2)c1` has an Inhibition of 18%.

Assay: Compound was tested for inhibition of ADP-induced aggregation of blood platelets in human platelet rich plasma at >84 uM concentration
Type: functional
Settings: not given
Summary of the method: as §1

`O=C(O)COc1ccc(-n2cnc(-c3ccccc3)c2-c2ccccc2)cc1` showed an Inhibition of 23%.

Assay: Inhibition of ADP-induced aggregation of human blood platelets in plasma
Type: functional
Settings: not given

For `O=C(O)CCCCCCCCn1cc(-c2ccccc2)c(-c2ccccc2)n1` [listing 1 of 2 here], the IC50 was 5.8 µM.

Same assay, conditions: Homo sapiens, Plasma

Compared with `O=C(O)CCCCCCCCn1cc(-c2ccccc2)c(-c2ccccc2)nc1=O`, `O=C(O)CCCCCCCCn1cc(-c2ccccc2)c(-c2ccccc2)n1` [listing 2 of 2 here] is 6.6-fold lower in IC50: 29.7 µM for the first, 4.5 µM for the second. The second is the more potent here.

Going from `O=C(O)CCCCCCCn1nc(-c2ccccc2)c(-c2ccccc2)c(-c2ccccc2)c1=O` to `O=C(O)CCCCCCCn1c(-c2ccccc2)nc(-c2ccccc2)c1-c1ccccc1`, the IC50 falls from over 68 µM to 3.8 µM.

Going from `O=C(O)COc1cccc(-n2cnc(-c3ccccc3)c2-c2ccccc2)c1` to `O=C(O)CCCOc1cccc(-n2cnc(-c3ccccc3)c2-c2ccccc2)c1`, the IC50 falls from over 82 µM to under 80 µM.

First: O=C(O)COc1cccc(CCc2nc(-c3cccc(F)c3)c(-c3cccc(F)c3)o2)c1
Second: Cc1cccc(-c2nc(CCc3cccc(OCC(=O)O)c3)oc2-c2cccc(C)c2)c1
The IC50 of the first is lower: 17.7 µM for the first, over 75 µM for the second.

`Cc1nc(-c2ccccc2)c(-c2ccccc2)n1CCCCCCCCC(=O)O` and `Cc1nc(-c2ccccc2)c(-c2ccccc2)n1CCCCCCCC(=O)O` are within 1.5-fold of each other in IC50: 3.04 µM for the first, 4.4 µM for the second.

Going from `O=C(O)CCCCCCCCn1cnc(-c2ccccc2)c1-c1ccccc1` to `O=C(O)CCCCCCCCn1nc(-c2ccccc2)c(-c2ccccc2)nc1=O`, the IC50 falls from 58.4 µM to 4.9 µM (12-fold).

Going from `O=C(O)CCCCCCCn1nc(-c2ccccc2)c(-c2ccccc2)cc1=O` to `O=C(O)CCCCCCCn1nc(-c2ccccc2)c2ccccc2c1=O`, the IC50 rises from 4.1 µM to over 84 µM.

Going from `O=C(O)COc1cccc(CCn2nc(-c3ccccc3)c(-c3ccccc3)nc2=O)c1` to `O=C(O)COc1cccc(CCn2cnc(-c3ccccc3)c2-c2ccccc2)c1`, the IC50 rises from 2.1 µM to 5 µM (2.4-fold).

Going from `O=C(O)CCCCCCCn1nnnc1C(c1ccccc1)c1ccccc1` to `O=C(O)CCCCCCCCn1nnc(C(c2ccccc2)c2ccccc2)n1`, the IC50 falls from over 84 µM to 10.7 µM.

`O=C(O)CCCCCCCCCCN(C(=O)c1ccccc1)c1ccccc1` and `O=C(O)CCCCCCCCN(C(=O)c1ccccc1)c1ccccc1` cannot be ordered by IC50: over 84 µM for the first, over 90 µM for the second.

`O=C(O)CCCCCCCc1nnc(-c2ccccc2)n1-c1ccccc1` and `O=C(O)CCCCCCCCCc1nnc(-c2ccccc2)n1-c1ccccc1` cannot be ordered by IC50: over 88 µM for the first, over 82 µM for the second.

Going from `O=C(O)CCCCCCCOc1ncc(-c2ccccc2)c(-c2ccccc2)n1` to `O=C(O)CCCCCCCCc1nc(-c2ccccc2)c(-c2ccccc2)o1`, the IC50 falls from 35.9 µM to 6.6 µM (5.4-fold).

First: O=C(O)COc1cccc(CCc2nc(-c3cccs3)c(-c3cccs3)o2)c1
Second: O=C(O)COc1cccc(CCc2nc(-c3ccccc3F)c(-c3ccccc3F)o2)c1
The IC50 of the first is 5.3-fold higher: 7.4 µM for the first, 1.4 µM for the second.

Compared with `O=C(O)CCCCCCCCn1nc(-c2ccccc2)c2ccccc2c1=O`, `O=C(O)CCCCCCCCN1C(=O)C(c2ccccc2)N(c2ccccc2)C1=O` (stereo not drawn) is lower in IC50: over 85 µM for the first, 29.4 µM for the second. The second is the more potent here.

`O=C(O)COc1cccc(Cn2cnc(-c3ccccc3)c2-c2ccccc2)c1` and `O=C(O)COc1ccc(-n2cnc(-c3ccccc3)c2-c2ccccc2)cc1` cannot be ordered by IC50: over 82 µM for the first, over 84 µM for the second.

`O=C(O)COc1ccc(CCc2nnc(-c3ccccc3)n2-c2ccccc2)cc1` and `O=C(O)COc1ccc(/C=C/c2nnc(-c3ccccc3)n2-c2ccccc2)cc1` cannot be ordered by IC50: over 80 µM for the first, over 80 µM for the second.

Going from `O=C(O)COc1cccc(CCn2nc(-c3ccccc3)n(-c3ccccc3)c2=O)c1` to `O=C(O)COc1cccc(CCn2nnc(C(c3ccccc3)c3ccccc3)n2)c1`, the IC50 rises from 1.57 µM to 3.6 µM (2.3-fold). The first is the more potent here.

`O=C(O)CCCCCCCCn1ccc(C(c2ccccc2)c2ccccc2)n1` and `O=C(O)CCCCOc1ccc(-n2cnc(-c3ccccc3)c2-c2ccccc2)cc1` cannot be ordered by IC50: over 80 µM for the first, over 76 µM for the second.

Going from `Cc1ccccc1-c1nc(CCc2cccc(OCC(=O)O)c2)oc1-c1ccccc1C` to `O=C(O)COc1cccc(CCc2nc(-c3cccc(Cl)c3)c(-c3cccc(Cl)c3)o2)c1`, the IC50 rises from 11.6 µM to over 68 µM. The first is the more potent here.

`CSc1ccc(-c2nc(CCc3cccc(OCC(=O)O)c3)oc2-c2ccc(SC)cc2)cc1` and `O=C(O)COc1cccc(CCc2nc(-c3ccc(C(F)(F)F)cc3)c(-c3ccc(C(F)(F)F)cc3)o2)c1` cannot be ordered by IC50: over 65 µM for the first, over 60 µM for the second.

`O=C(O)CCCCOc1cccc(-n2cnc(-c3ccccc3)c2-c2ccccc2)c1` and `O=C(O)COc1cccc(CCc2nc(C3CCCCC3)c(C3CCCCC3)o2)c1` cannot be ordered by IC50: over 32 µM for the first, over 78 µM for the second.

Assay: Compound was tested for inhibition of ADP-induced aggregation of blood platelets in human platelet rich plasma at >76 uM concentration
Type: functional
Settings: not given
Summary of the method: as §1

In the case of `O=C(O)CCCCOc1ccc(-n2cnc(-c3ccccc3)c2-c2ccccc2)cc1`, the Inhibition is reported as 31%.

Source: ChEMBL document CHEMBL1126128, “Nonprostanoid prostacyclin mimetics. 3. Structural variations of the diphenyl heterocycle moiety” (J Med Chem, 1992)
